Screening data deposited in PubChem by several laboratories.
MT1-MMP txn act = MT1-MMP promoter reporter activation – cell-based, luciferase luminescence, primary screen | 0.16% of 86,000 active | AID 750, 2007 | HT1080 MT1-MMP promoter luciferase reporter, overnight; active compounds read high | activation factor at 10 µM;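 active means activation factor of at least 2 for MT1-MMP transcription at 10 µM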
Ec RNAP inh = E. coli RNAP inhibitors, biochemical; DNA-directed RNA polymerase subunit beta (Escherichia coli (strain K12)), P0A8V2; E. coli RNA polymerase, fluorescence transcription assay; inhibition, %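 (tested at 10 µM)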; 0.2% of 62,000 active; AID 559, 2006; in the data active means inhibition above about 20%;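 further: 0% = enzyme without compound and 100% = no enzyme blank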
TNAP act DEA = human TNAP enzyme activators, primary screen, biochemical, luminescent, intermediate phosphate acceptor level | purified TNAP, CDP-star luminescence, 100 mM DEA, 30 min; active compounds read high; scale: 0 levamisole-inhibited, 1 vehicle-only enzyme | activation factor at 20 µM | 64,000 tested, under 10 active | Alkaline phosphatase, tissue-nonspecific isozyme (Homo sapiens), P05186;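 active means activation factor of at least 2 at 20 µM, relative to controls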
SF-1 act = activators of human SF-1, primary screen, cell-based, CHO-K1, Gal4-SF-1 LBD, luciferase luminescence; Steroidogenic factor 1 (Homo sapiens), Q13285; CHO-K1 Gal4-SF-1 LBD luciferase reporter; % increase over DMSO SF-1-specific signal; activation, % at 10 µM; 1.9% of 65,000 active; AID 522, 2006;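 active means activation above the mean activation of all tested compounds plus 3 SD, cut at about 50% in these data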
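Compound – one dose, 10 µM compound, 1% DMSO · Test system – transient Gal4-SF-1 LBD reporter, CHO-K1 · Input – 4,000 cells in each well · Read-out basis – percent activation relative to DMSO median and mock-transfected background · Replicates – single measurement per compound · Technique – steady-glow luciferase luminescence, read after 15 min reagent incubation · Timing – 20 h compound treatment, 37 °C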
RORa activator = activators of orphan receptor RORA, primary screen, cell-based, luminescence; CHO-K1 Gal4-RORA LBD luciferase reporter; percent increase over mock-subtracted basal signal; 1.5% of 65,000 active; activation, % at 10 µM; Nuclear receptor ROR-alpha (Homo sapiens), P35398;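 active means activation above the mean of all tested compounds plus 3 SD, cut at about 49% in these data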;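 further: 0% = DMSO-treated RORA cells and 100% = added signal equal to DMSO minus mock-transfected cells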
Target sequence (P35398 whole entry, looked up, the tested form may be a part): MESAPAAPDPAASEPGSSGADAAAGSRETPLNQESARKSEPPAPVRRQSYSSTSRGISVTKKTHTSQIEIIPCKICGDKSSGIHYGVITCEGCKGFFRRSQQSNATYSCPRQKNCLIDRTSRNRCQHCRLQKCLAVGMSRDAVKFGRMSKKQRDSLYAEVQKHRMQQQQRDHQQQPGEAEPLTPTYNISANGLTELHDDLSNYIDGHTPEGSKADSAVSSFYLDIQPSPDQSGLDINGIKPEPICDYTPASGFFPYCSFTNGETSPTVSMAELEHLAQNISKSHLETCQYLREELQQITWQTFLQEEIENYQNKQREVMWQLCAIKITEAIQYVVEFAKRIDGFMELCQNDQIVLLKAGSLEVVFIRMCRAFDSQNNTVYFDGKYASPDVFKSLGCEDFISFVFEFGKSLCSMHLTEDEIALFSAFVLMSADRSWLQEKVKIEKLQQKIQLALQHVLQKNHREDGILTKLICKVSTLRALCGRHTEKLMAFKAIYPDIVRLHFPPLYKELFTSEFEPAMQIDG
Starred values were filed as active, the others as inactive. Most compounds without a hit are left out; they make up all but 2.1% or so of the library.

CCn1c(SCC(N)=O)nnc1-c1ccco1 was read as MT1-MMP txn act 1.4, Ec RNAP inh 11.2, TNAP act DEA 0.9, SF-1 act -3.4 and RORa activator -0.6.
For COc1c(Cl)cc(Cl)cc1C(=O)n1nc(C)cc1C the results were MT1-MMP txn act 1.1.
O=C(c1cc2c(=O)oc3ccccc3c2s1)N1CCN(c2ncccn2)CC1 was read as MT1-MMP txn act 1.1, Ec RNAP inh 7.5, TNAP act DEA 0.9, SF-1 act 3.5 and RORa activator -4.8.
COc1cc2nc3c(c([Si](C)(C)C(C)(C)C)c2cc1OC)Cn1c-3cccc1=O was read as MT1-MMP txn act 1.1.
O=C(NCCN1CCOCC1)c1cc(-c2cccs2)on1 was read as MT1-MMP txn act 1.2, Ec RNAP inh 0.5, TNAP act DEA 0.9, SF-1 act 34.6 and RORa activator 67.5*.
Screening CCn1nnnc1SCC(=O)Nc1nc2ccc(OC)cc2s1 returned MT1-MMP txn act 1.1.
For Cc1ccc(NC(=O)c2nnn(-c3cc(C)cc(C)c3)c2N)cc1 the results were MT1-MMP txn act 1.3, Ec RNAP inh -3.9, TNAP act DEA 0.8, SF-1 act 69.6* and RORa activator 66.3*.
Screening CCOc1ccc(C(=O)Nc2ccc(Cl)cn2)cc1Cl returned MT1-MMP txn act 1.4, Ec RNAP inh 6.0, TNAP act DEA 0.9, SF-1 act 49.0 and RORa activator 86.3*.
CC1CCc2c(sc(NS(=O)(=O)c3ccccc3)c2C(=O)OC(C)C)C1 (stereo unspecified) was read as MT1-MMP txn act 1.2.
For Cc1cc(C)nc(NS(=O)(=O)c2ccc(Br)cc2)n1 the results were MT1-MMP txn act 1.1, Ec RNAP inh 1.8, TNAP act DEA 1, SF-1 act -12.8 and RORa activator 1.8.
Screening O=c1c2ccccc2nc2sc3ccccc3n12 returned MT1-MMP txn act 1.8, SF-1 act 56.8* and RORa activator 60.4*.
For CCOc1ccc(NC(=O)c2ccccc2OC)cc1 the results were MT1-MMP txn act 1.6, Ec RNAP inh -2.7, TNAP act DEA 0.9, SF-1 act 73.0* and RORa activator 49.0*.
`CC(C)(C)c1csc(NC(=O)c2ccc3nccnc3c2)n1` gave MT1-MMP txn act 2*.
CCn1c(SCC(=O)Nc2ccc(C(C)=O)cc2)nc2ccccc21 was read as MT1-MMP txn act 1.4, Ec RNAP inh 9.2, TNAP act DEA 0.9, SF-1 act 64.8* and RORa activator 61.8*.
`CSc1ccccc1NS(=O)(=O)c1ccccc1` gave MT1-MMP txn act 1, Ec RNAP inh 5.3, TNAP act DEA 0.9, SF-1 act 2.2 and RORa activator -2.3.
`C/C(N)=C(/C#N)C(=O)CSc1nnc(Nc2cccc(C)c2)s1` gave MT1-MMP txn act 1.6, Ec RNAP inh 9.6, TNAP act DEA 0.8, SF-1 act 69.4* and RORa activator 35.9.
`CCN(CC)CCCN1C(=O)C(=O)/C(=C(/O)c2cnn(-c3ccccc3)c2C)C1c1ccncc1` (stereo unspecified) gave MT1-MMP txn act 1, Ec RNAP inh 3.3, TNAP act DEA 0.9, SF-1 act -7.8 and RORa activator 3.0.
Screening O=c1[nH]c(CN2CCCCC2)nc2c1C1(CCCC1)Cc1ccccc1-2 returned MT1-MMP txn act 1.1, Ec RNAP inh -7.0, TNAP act DEA 1, SF-1 act -9.4 and RORa activator -14.5.
CCCC(C)NC(=O)c1cc(Cl)ccc1OC (stereo unspecified) was read as MT1-MMP txn act 1.1.
